RGS4 pot: RGS4 potentiation or activation. B-score at 10 µM. 310,000 tested, 0.92% active. HEK293 M3R/inducible RGS4, carbachol calcium flux Fluo4; hits give low values;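 active = B-score of the integrated calcium signal more than 4 SD below the library mean, with starting fluorescence not abnormally high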;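 also: negative B-score means reduced calcium response which marks RGS4 activation or potentiation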
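Assay system: HEK293 FlpIn-TREx cells, stable M3R, doxycycline-inducible RGS4 / Probe or stimulus: carbachol, ECmax concentration / Times: overnight RGS4 induction, 30 min dye load 37 °C, 20 min compound RT / Signal: kinetic calcium fluorescence imaging with Fluo4-AM dye, 2 µM / Measure: Agonist-evoked peak-minus-minimum fluorescence over baseline, integrated ratio, B score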
RGS4 inh: inhibitors of human RGS4; AID 463165; HEK293 M3R/RGS4 inducible, Fluo-4 calcium flux; hits give high values; triggered by carbachol at its EC20; B-score at 10 µM; P49798; 310,000 tested, 0.45% active;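 active = B-score, a plate-corrected calcium signal, over three deviations above library mean, with baseline fluorescence within five deviations of library mean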;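 also: RGS4 expression induced by doxycycline in cells with stable M3 receptor; B-score is computed from the integrated fluorescence ratio over baseline after carbachol; higher B-score means a larger calcium signal and so more RGS4 inhibition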
Target sequence (P49798 whole entry, looked up): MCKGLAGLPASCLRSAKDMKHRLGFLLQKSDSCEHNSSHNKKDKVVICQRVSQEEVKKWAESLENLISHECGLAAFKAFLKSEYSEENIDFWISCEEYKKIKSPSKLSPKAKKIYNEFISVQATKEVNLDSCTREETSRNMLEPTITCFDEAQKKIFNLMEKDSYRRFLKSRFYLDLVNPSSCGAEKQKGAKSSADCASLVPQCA
MrgX1 ag: agonists of human MrgX1 receptor. MrgX1-HEK293 cells, Fluo-4 calcium fluorescence, agonist mode; hits give high values. B-score at 10 µM. 310,000 tested, 0.44% active. AID 588627;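 active = calcium response B-score plate-corrected fluorescence ratio at least 3 library SD, with starting fluorescence B-score inside 5 SD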
Target sequence (Q96LB2 whole entry, looked up): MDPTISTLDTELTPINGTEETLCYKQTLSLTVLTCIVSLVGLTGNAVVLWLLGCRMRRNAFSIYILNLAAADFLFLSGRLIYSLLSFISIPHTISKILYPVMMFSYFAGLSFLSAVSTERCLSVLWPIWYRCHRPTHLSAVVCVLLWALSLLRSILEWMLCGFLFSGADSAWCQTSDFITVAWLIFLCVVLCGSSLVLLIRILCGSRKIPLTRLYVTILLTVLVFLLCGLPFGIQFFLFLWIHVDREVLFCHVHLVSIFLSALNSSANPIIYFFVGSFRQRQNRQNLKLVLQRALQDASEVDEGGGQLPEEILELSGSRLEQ
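Assay system: stable human MrgX1 HEK293 cell line. Quantity: 15,000 cells per well. Schedule: cells plated overnight, dye loaded 0.5 h 37 °C, 0.5 h room temperature. Detection: Fluo-4 NW calcium-flux fluorescence, kinetic read. Read-out basis: peak-minus-minimum fluorescence over baseline, converted to B scores. Control set: positive and negative control wells on each plate.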
MrgX1 PAM: human MrgX1 positive allosteric modulation, primary screen; AID 588675; MrgX1-HEK293, Fluo-4 calcium flux, FDSS; hits give high values; Q96LB2; B-score at 10 µM; 310,000 tested, 0.63% active;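 active = plate-corrected calcium response at least 3 library SD above typical, normal starting fluorescence, not activating the receptor alone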;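 also: compound read alongside a low EC10 to EC30 dose of BAM8-22 agonist; peak minus trough fluorescence over baseline measured at the second addition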
MrgX1 antagonist: antagonists of human MrgX1 receptor; 310,000 tested, 1.3% active; Q96LB2; B-score at 10 µM; MRGX1-HEK293 calcium flux, Fluo-4, BAM8-22 antagonism; hits give low values; AID 588676;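 active = calcium-response B-score plate-corrected more than 3 library SD below zero, starting fluorescence within 5 deviations, no agonist response on first addition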;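 also: peak minus trough fluorescence over baseline after final BAM8-22 challenge near maximal dose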
Numbers without * were called inactive; i = inactive; / = not tested or not shown. An excerpt weighted towards active compounds, which were near 3.5% of everything screened.

SMILES | RGS4 pot | RGS4 inh | MrgX1 ag | MrgX1 PAM | MrgX1 antagonist
COc1cc(/C=C2/C(=O)N(c3ccc(Br)cc3)N=C2C)cc([N+](=O)[O-])c1O | i | i | i | i | i
COc1ccc(C2CC(c3c(-c4ccccc4)c4cc(Cl)ccc4[nH]c3=O)=NN2S(C)(=O)=O)cc1 (stereo unspecified) | i | i | i | i | i
O=C(NC(=S)Nc1cccnc1Cl)c1ccc(Cl)cc1 | i | i | i | 9.5* | i
O=C(N1CCN(c2ccccn2)CC1)N1c2ccccc2Sc2ccccc21 | -7.4* | i | i | i | i
CC1(C)Cc2cccc(OCC(=O)OCC(=O)Nc3cccc(S(N)(=O)=O)c3)c2O1 | i | i | i | i | i
CC(=O)N1c2ccc(S(=O)(=O)NCCC(=O)Nc3ncccc3C)cc2CC1C (stereo unspecified) | i | i | i | i | i
O=C(CSc1nnc(NC2CCCCC2)s1)Nc1ccc2c(c1)C(=O)c1ccccc1C2=O | i | i | i | i | i
CCN(CC)CC#CCC(O)(c1ccccc1)c1ccc(Br)cc1 (stereo unspecified) | -7.8* | i | i | i | i
CN(Cc1ccccc1F)C(=O)c1ccccc1Sc1ccccc1C#N | i | i | i | i | i
O=C(/C=C/c1cccs1)NC(=S)NNC(=O)Cc1cccs1 | i | i | 48* | i | i
CN(C)CCOC1c2ccccc2C=Cc2ccccc21 | -7.1* | i | i | i | i
O=C(NCc1ccc(Cl)cc1)c1cccc(NC(=O)c2ccccc2)c1 | i | i | i | i | i
CC1(C)CC2CC(C)(CN2S(=O)(=O)c2ccc(C(=O)Nc3cccc(S(=O)(=O)N4CCOCC4)c3)cc2)C1 (stereo unspecified) | i | i | i | i | i
CNc1nc2c(c(=O)[nH]c(=O)n2C)n1CCOC | i | i | / | / | /
CC1CC=C2C(C#N)=C(N)C(C#N)(C#N)C(c3cccs3)C2C1 (stereo unspecified) | i | i | i | i | -5.6*
COc1cccc(/C=N/Nc2ncnc3scc(-c4ccccc4)c23)c1O | -10* | i | i | i | i
COC(CN(C)C(=O)c1ccc2c(c1)NC(=O)c1ccccc1S2)OC | i | i | i | i | i
Cc1ccc(S(=O)(=O)NC(=O)c2ccc(-c3ccc(-c4ccccc4)cc3)o2)c(C)c1 | -9.1* | i | i | i | i
CC(=O)CC(=O)Nc1ncccn1 | i | i | i | i | i
COc1ccc(NC(=O)COC(=O)c2ccc(O)cc2)c([N+](=O)[O-])c1 | i | i | i | i | -5.5*
CN(Cc1ccccc1OCCO)CC1CCCN(CCc2ccc(Cl)cc2)C1 (stereo unspecified) | i | i | i | i | i
CCc1ccc(NC(=S)NC2CC3CCCC(C2)N3Cc2ccccc2)cc1 (stereo unspecified) | -8.7* | i | i | i | i
Cc1c(CCC(=O)O)c(=O)oc2c(C)c3occ(-c4ccc(Cl)cc4)c3cc12 | i | i | i | 6.6* | i
BrC(/C=C\c1ccccc1)=N/Nc1nc(N2CCOCC2)nc(N2CCOCC2)n1 | i | i | i | i | -8*
Cc1nn(-c2ccccc2)c2nc(C(F)(F)F)[nH]c(=O)c12 | i | i | i | i | i
SMILES | RGS4 pot | RGS4 inh | MrgX1 ag | MrgX1 PAM | MrgX1 antagonist
Cc1cccc(C(=O)NC(=S)NNC(=O)c2ccc(Cl)cc2)c1 | i | i | i | 18* | i
COc1ccc(CN(CCNC(=O)CCCCC(=O)NCCN(Cc2ccc(OC)cc2)C(C)C)C(C)C)cc1 | -9.2* | i | i | i | i
COc1ccccc1C(=O)NNC(=S)NC(=O)c1ccco1 | i | i | 50* | i | i
O=C(NC(c1cccnc1)C(F)(F)F)c1cc(COc2ccc3c(c2)CCCC3)on1 (stereo unspecified) | -7.1* | i | i | i | i
COc1cc2c(cc1OC)CN(C(=O)C(CCSC)NS(=O)(=O)c1ccc(C)cc1)CC2 (stereo unspecified) | i | i | i | i | i
CN(C)C1=NCCN1CC1CCCCC1 | / | / | i | i | i
O=C(N/N=C/c1cc(Br)c(O)c(Br)c1)c1cc2c(ccc3ccccc32)o1 | -7.3* | i | i | i | i
COC(=O)CCC(=O)Nc1sc(Cc2ccccc2)c(C)c1C(N)=O | i | i | i | i | i
O=C(OCCCN=C1NS(=O)(=O)c2ccccc21)C1CC(=O)N(c2ccc(Cl)cc2)C1 (stereo unspecified) | i | i | i | i | i
O=C(c1ccccc1[N+](=O)[O-])N1CC2C3C=CC(C3)C2C1 (stereo unspecified) | -7.1* | i | i | i | i
COc1cccc(N2CCN(C3CC(=O)N(c4ccc(F)c(Cl)c4)C3=O)CC2)c1 (stereo unspecified) | i | i | i | i | i
COCCCNC(=O)c1cccn2c(=O)c3cc4ccccc4cc3nc12 | i | i | i | i | -8.5*
COC(=O)c1ccccc1CON1C(=O)C(C)(C)N(OCc2ccccc2C(=O)OC)C(=O)C1(C)C | i | i | i | i | -8.1*
Cc1nc2c(c(C)nn2-c2ccccc2)c(C)c1CCC(=O)Nc1ccc(CN2CCCC2)cc1 | i | i | i | 12* | i
Cc1ccc(NC(=O)Cn2nnc(-c3ccccc3NC(=O)c3cccs3)n2)cc1 | i | i | i | i | i
O=C(O)c1ccccc1-c1ncc(-c2ccccc2)o1 | i | i | i | i | i
Cc1oc2c(CN3CCC(C)CC3)c(O)ccc2c(=O)c1-c1ccccc1 | i | i | i | i | i
CCNC(=S)NNC(=O)c1cccnc1 | i | i | i | i | -5.3*
O=S(=O)(CCSc1ccccn1)c1nc2ccccc2s1 | i | i | 34* | i | i
CCN(CC)c1ccc(/C=N/N2C(C)CCCC2C)c(O)c1 (stereo unspecified) | i | i | i | 7.7* | i
O=C1Cc2ccccc2C(=O)N1CCc1ccccc1 | i | i | i | i | -5.2*
O=C(N/N=C/C=C/c1ccco1)C(O)c1ccccc1 (stereo unspecified) | i | i | i | i | i
O=C(N/N=C/c1ccc[nH]1)c1ccc(COc2cccc3cccnc23)cc1 | i | i | i | 7.8* | -7.2*
CCOc1ccc(OCc2cccc(C(=O)Nc3ccc(CN4CCCCC4)cc3)c2)cc1 | -7.3* | i | i | i | i
COc1ccc(/C(N)=N/OC(=O)c2cccs2)cc1 | i | i | i | i | i
